# RBBP9 inhibitor: inhibitors of human serine hydrolase RBBP9 | O75884 | recombinant RBBP9, FP-Rh probe fluorescence polarization | inhibition, % at 7.94 µM | 0.2% of 220,000 active;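 active = inhibition above the campaign mean of all tested compounds plus 3 SD, cut at about 14% in these data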;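 note: plate controls were DMSO wells with RBBP9 for no effect and wells lacking RBBP9 protein for full effect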
# Target sequence (O75884 whole entry, looked up): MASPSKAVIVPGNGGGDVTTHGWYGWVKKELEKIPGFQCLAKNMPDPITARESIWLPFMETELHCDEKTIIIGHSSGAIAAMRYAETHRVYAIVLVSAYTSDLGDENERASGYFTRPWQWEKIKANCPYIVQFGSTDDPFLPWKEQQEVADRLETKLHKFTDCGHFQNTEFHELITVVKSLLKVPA
#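 System: RBBP9 protein / Quantity: 2.5 µM RBBP9 dispensing solution, before mixing / Also added: Serine-hydrolase probe FP-Rh, 375 nM pre-mixing / Dosing: 7.94 µM single dose, 0.794% DMSO / Timing: enzyme-compound preincubation 30 min, then probe labeling 45 min, 25 °C / Signal: FP readout at 525/598 nm / Controls: DMSO-treated enzyme wells and wells lacking RBBP9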
# PAFAH2 FP inh: inhibitors of human PAFAH2 | Q99487 | recombinant PAFAH2, FP-rhodamine activity probe, fluorescence polarization | inhibition, % at 3.39 µM | 0.99% of 340,000 active;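 active = inhibition above the mean over all tested compounds plus 3 SD, cut at about 30% in these data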;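 note: inhibitors block probe labeling of enzyme so polarization drops; 0% = enzyme with DMSO and 100% = wells lacking PAFAH2 protein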
# PAFAH1B2 FP inh: blocks human PAF acetylhydrolase 1b catalytic subunit 2 | recombinant PAFAH1B2, FP-rhodamine activity probe, fluorescence polarization | inhibition, % at 3.39 µM | 1.2% of 340,000 active | AID 492953;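 active = inhibition above the mean of all tested compounds plus 3 SD, cut at about 24% in these data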;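 note: 0% = enzyme with DMSO and 100% = wells lacking PAFAH1B2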
# Target sequence (P68402 whole entry, looked up): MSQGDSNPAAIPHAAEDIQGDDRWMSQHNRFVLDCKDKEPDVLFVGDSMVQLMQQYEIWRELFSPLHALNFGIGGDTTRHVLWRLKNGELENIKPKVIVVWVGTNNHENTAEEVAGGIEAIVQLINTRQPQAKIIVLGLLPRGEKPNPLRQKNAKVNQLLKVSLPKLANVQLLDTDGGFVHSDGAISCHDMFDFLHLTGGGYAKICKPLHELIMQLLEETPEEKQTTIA
# pPAFAH FP inh: inhibitors of human plasma PAF acetylhydrolase (pPAFAH). AID 463082. Q13093. inhibition, % at 3.39 µM. 1.5% of 330,000 active. recombinant pPAFAH, FP-rhodamine probe fluorescence polarization;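 active = inhibition above the mean inhibition across the screen plus 3 SD, cut at about 25% in these data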;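 note: inhibitors block binding of the rhodamine activity-based probe so polarization drops; 0% = enzyme with DMSO and 100% = wells lacking pPAFAH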
# PAFAH1B3 FP inh: PAFAH1B3 (human) inhibition | AID 492972 | inhibition, % at 3.39 µM | recombinant PAFAH1B3, FP-rhodamine probe, fluorescence polarization | 0.28% of 340,000 active;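 active = inhibition above the screen-wide average of all tested compounds plus 3 SD, cut at about 25% in these data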;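 note: 0% = enzyme with DMSO only and 100% = wells lacking PAFAH1B3 protein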
# Target sequence (Q15102 whole entry, looked up): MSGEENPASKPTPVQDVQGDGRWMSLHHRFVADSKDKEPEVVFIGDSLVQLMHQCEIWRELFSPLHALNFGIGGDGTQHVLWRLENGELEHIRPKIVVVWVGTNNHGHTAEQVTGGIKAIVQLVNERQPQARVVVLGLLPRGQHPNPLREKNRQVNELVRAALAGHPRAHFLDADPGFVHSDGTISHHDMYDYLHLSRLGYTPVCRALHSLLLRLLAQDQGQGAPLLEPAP
# PAFAH2 FP conf: PAFAH2 (human) inhibition, confirmed; shares compounds with PAFAH2 FP inh; recombinant PAFAH2, FP-rhodamine activity probe, fluorescence polarization; inhibition, % at 3.39 µM; 65% of 2,300 active; AID 493030;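 active = mean inhibition over three repeats above a set limit taken from the earlier primary screen, cut at about 30% in these data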;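 note: inhibitor blocks binding of rhodamine activity probe so polarization falls; 0% = enzyme with DMSO and 100% = wells lacking PAFAH2 protein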
# Active calls of the source: *; . = no result shown. Only some compounds are listed: those with a hit (about 2.7% of all), similar ones and a draw of the others.
SMILES,RBBP9 inhibitor,PAFAH2 FP inh,PAFAH1B2 FP inh,pPAFAH FP inh,PAFAH1B3 FP inh,PAFAH2 FP conf
COn1c2c(c3c4no[n+]([O-])c4ccc31)CCCC2,5,-2,-2,0,8,.
Cc1nonc1OCCCNc1ccc([N+](=O)[O-])cc1Cl,-2,7,3,2,9,.
O=C(COC(=O)c1ccc(CNS(=O)(=O)c2ccc(F)c(Cl)c2)cc1)NCC1CCCCC1,-10,59*,5,7,4,66*
CCCS(=O)(=O)c1ccc(COC(=O)c2ccc(NC(C)=O)cc2)cc1,-1,30*,-4,-2,9,24
CSc1ccc(C2NN=C(c3ccccc3)S2)cc1 (stereo not given),.,.,.,-1,.,.
COc1cc(OC)c(N(C)S(=O)(=O)c2cccc(C(=O)OCC(=O)c3c[nH]c4ccccc34)c2)cc1Cl,-15,-43,-32,-21,-67,.
O=C(ON=C1CCN(c2ccc([N+](=O)[O-])cc2)CC1)c1ccccc1,-4,90*,6,10,7,86*
O=C1c2ccccc2C(=O)N1CCCCN1CCN(CCCCN2C(=O)c3ccccc3C2=O)CC1,3,.,.,.,.,.
O=C(N=Nc1c(O)[nH]c2ccc(Cl)cc12)c1cc(-c2cccs2)nc2ccccc12,-8,-4,2,-5,4,.
CCOc1ccc(C(=O)N2CCCN(C(=O)c3ccc(OCC)cc3)CC2)cc1,-1,3,-4,0,8,.
O=C(COC(=O)c1cccc(N2C(=O)c3ccccc3C2=O)c1)Nc1ccccc1,-5,70*,5,15,7,71*
O=C(CNC(=S)N(CCCN1CCOCC1)Cc1cccs1)NCc1ccccc1Cl,.,47*,-1,5,6,31*
Cc1noc(C)c1C(=O)Nc1sc(C)c(-c2ccccc2)c1C#N,-14,-3,9,3,2,.
CN(C)c1ccc(C(=O)OCC(=O)c2ccc[nH]2)cc1,.,68*,2,7,2,68*
O=C(Cc1csc(NC(=O)Nc2cccc(Cl)c2)n1)NC1CCCC1,.,-7,2,-2,4,.
CC(C)(C)C1CCC(OC(=O)c2ccncc2)CC1 (stereo not given),-8,-2,0,1,11,.
Cn1c(CNC(=O)c2ccc(Cl)cc2)nnc1SCC(=O)NC1CCCC1,.,6,3,1,3,.
CCOc1ccc(C(=O)OCC(=O)NCCCc2ccccc2)cc1,.,55*,1,13,-2,35*
C/C=C/C(=O)OCC(=O)Nc1ccc(OC)c(Cl)c1,6,39*,-3,6,5,29
C/C(=N/OC(=O)C1CC1)c1cc(-c2ccc(Cl)cc2)no1,-6,73*,7,2,12,61*
CCCCSc1nc(C)c(CC(=O)O)c(=O)[nH]1,-1,4,9,2,-1,.
CC(C)c1nnc(NC(=O)CC23CC4CC(CC(C4)C2)C3)s1,.,1,21,-4,2,.
COc1ccc(NC2CC(=O)N(c3cccc(C)c3)C2=O)cc1 (stereo not given),-3,47*,1,4,5,-2
CCCCNC(=O)COC(=O)c1ccc(SC)cc1OC,-7,46*,4,12,7,23
COc1cccc(C(=O)OCC(=O)N2CCc3ccccc32)c1OC,.,43*,2,.,5,43*
SMILES,RBBP9 inhibitor,PAFAH2 FP inh,PAFAH1B2 FP inh,pPAFAH FP inh,PAFAH1B3 FP inh,PAFAH2 FP conf
CC1Cc2ccccc2N1C(=O)COC(=O)c1ccc(N(C)C)cc1 (stereo not given),.,55*,5,1,6,55*
O=[N+]([O-])c1ccccc1C=NNC(=S)NN=Cc1ccccc1[N+](=O)[O-],.,-6,6,.,9,.
N#CC1(N2CCN(C(=O)c3ccccc3)CC2)CCCCC1,.,-1,-2,2,9,.
CCN1CCN(C(=O)C2CCN(S(=O)(=O)c3ccc(Br)cc3)CC2)CC1,.,-2,7,.,8,.
O=C(NC12CC3CC(CC(C3)C1)C2)c1cncc(O)c1,-9,38*,22,3,18,20
O=C(COC(=O)/C=C/c1ccc(Cl)cc1)NC1CC1,.,52*,-2,6,6,34*
O=C(COC(=O)c1ccc(Cl)nc1)Nc1ccc(Cl)cc1,.,36*,3,.,4,33*
O=C(OCc1nc(-c2ccccc2Cl)no1)c1ccco1,.,42*,0,-2,6,41*
CC(C)=CC(=O)OCC(=O)Nc1cc(C)ccc1C,-6,30*,4,4,8,18
CC1CC1C(=O)OCC(=O)NCc1ccccc1Cl (stereo not given),3,68*,4,6,18,56*
CN(C)c1ccc(C(=O)OCC(=O)Nc2ccc(N3CCOCC3)cc2)cc1,-8,49*,2,4,10,35*
CCOC(=O)N1CCN(C(=O)N2CCOCC2)CC1,-1,7,7,1,12,.
O=C(Nc1ccc(Cl)cc1)[C@@H]1[C@@H]2C(=O)N(c3ccc(Cl)cc3)C(=O)[C@@H]2[C@H]2C=CC=NN21,-1,33*,-2,24,3,-3
COc1ccc(-n2c(C)cc(C(=O)Cn3nnc4ccccc4c3=O)c2C)cc1,-2,73*,-5,-1,10,-2
Cc1cccc(OCCCN2C(=O)C(=O)c3cc(C)ccc32)c1,-3,2,6,11,4,.
COc1ccc(CN2CCN(CCc3ccccc3)C(CCO)C2)c(O)c1 (stereo not given),-5,1,0,1,7,.
O=C(COC(=O)/C=C/c1ccco1)Nc1ccc(F)cc1Cl,1,63*,6,1,2,46*
COc1cc(/C=C2\SC(=O)N(c3ccccc3Cl)C2=O)cc([N+](=O)[O-])c1O,-8,36*,14,.,20,23
Cc1cc(C(=O)O)ccc1-n1c(C)cc(C=C2C(=O)c3ccccc3C2=O)c1C,0,22,2,17,8,.
O=C(O)/C=C/C(=O)Nc1ccc(C2(c3ccc(NC(=O)/C=C/C(=O)O)cc3)c3ccccc3-c3ccccc32)cc1,.,0,-1,11,3,.
S=C(NCCCN1CCOCC1)Nc1ccc(N2CCOCC2)cc1,-3,42*,10,6,12,4
C/C(=N\NC(=O)CN1CCN(S(=O)(=O)c2ccc(C)cc2)CC1)c1cccnc1,-9,5,6,-4,6,.
COc1ccc(C(=O)OCC(=O)Nc2ccc(F)cc2F)cc1OC,-7,76*,4,10,5,72*
